Experimental data taken from ChEMBL document CHEMBL3124849, “Total synthesis of burkholdacs A and B and 5,6,20-tri-epi-burkholdac A: HDAC inhibition and antiproliferative activity” (Eur J Med Chem, 2014).

Legend:
[1] = Cytotoxicity against human DMS114 cells by SRB assay; format: functional; conditions: DMS-114
Summary of the method: (§1)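 Tested at the Japanese Foundation for Cancer Research panel of 39 human cancer cell lines. Five concentrations per compound, spanning 10^-10 to 10^-6 M or 10^-8 to 10^-4 M. Growth measured by sulforhodamine B colorimetry. GI50 is the concentration giving 50% growth inhibition relative to control.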

[2] = Cytotoxicity against human OVCAR5 cells by SRB assay; format: functional; conditions: OVCAR-5; summary of the method: as §1
[3] = system: OVCAR-3; test: Cytotoxicity against human OVCAR3 cells by SRB assay; format: functional; summary of the method: as §1
[4] = Cytotoxicity against human OVCAR4 cells by SRB assay; format: functional; conditions: OVCAR-4; summary of the method: as §1
[5] = system: SNB-75; test: Cytotoxicity against human SNB75 cells by SRB assay; format: functional; summary of the method: as §1
[6] = system: LOX IMVI; test: Cytotoxicity against human LOXIMVI cells by SRB assay; format: functional; summary of the method: as §1
[7] = system: HCC 2998; test: Cytotoxicity against human HCC2998 cells by SRB assay; format: functional; summary of the method: as §1
[8] = system: A549; test: Cytotoxicity against human A549 cells by SRB assay; format: functional; summary of the method: as §1
[9] = Cytotoxicity against human MKN1 cells by SRB assay; format: functional; conditions: MKN-1; summary of the method: as §1
[10] = system: St-4; test: Cytotoxicity against human St-4 cells by SRB assay; format: functional; summary of the method: as §1
[11] = system: NCI-H23; test: Cytotoxicity against human NCI-H23 cells by SRB assay; format: functional; summary of the method: as §1
[12] = Cytotoxicity against human MKN7 cells by SRB assay; format: functional; conditions: MKN-7; summary of the method: as §1
[13] = system: SF-295; test: Cytotoxicity against human SF295 cells by SRB assay; format: functional; summary of the method: as §1
[14] = target: T1, Protein deacetylase HDAC6 (Mus musculus, UniProt Q9Z2V5); test: Inhibition of mouse HDAC6 expressed in human 293T cells using Ac-KGLGK(Ac)-MCA as substrate after 30 mins by fluorescence assay; format: cell-based
T1 sequence (Q9Z2V5 whole entry): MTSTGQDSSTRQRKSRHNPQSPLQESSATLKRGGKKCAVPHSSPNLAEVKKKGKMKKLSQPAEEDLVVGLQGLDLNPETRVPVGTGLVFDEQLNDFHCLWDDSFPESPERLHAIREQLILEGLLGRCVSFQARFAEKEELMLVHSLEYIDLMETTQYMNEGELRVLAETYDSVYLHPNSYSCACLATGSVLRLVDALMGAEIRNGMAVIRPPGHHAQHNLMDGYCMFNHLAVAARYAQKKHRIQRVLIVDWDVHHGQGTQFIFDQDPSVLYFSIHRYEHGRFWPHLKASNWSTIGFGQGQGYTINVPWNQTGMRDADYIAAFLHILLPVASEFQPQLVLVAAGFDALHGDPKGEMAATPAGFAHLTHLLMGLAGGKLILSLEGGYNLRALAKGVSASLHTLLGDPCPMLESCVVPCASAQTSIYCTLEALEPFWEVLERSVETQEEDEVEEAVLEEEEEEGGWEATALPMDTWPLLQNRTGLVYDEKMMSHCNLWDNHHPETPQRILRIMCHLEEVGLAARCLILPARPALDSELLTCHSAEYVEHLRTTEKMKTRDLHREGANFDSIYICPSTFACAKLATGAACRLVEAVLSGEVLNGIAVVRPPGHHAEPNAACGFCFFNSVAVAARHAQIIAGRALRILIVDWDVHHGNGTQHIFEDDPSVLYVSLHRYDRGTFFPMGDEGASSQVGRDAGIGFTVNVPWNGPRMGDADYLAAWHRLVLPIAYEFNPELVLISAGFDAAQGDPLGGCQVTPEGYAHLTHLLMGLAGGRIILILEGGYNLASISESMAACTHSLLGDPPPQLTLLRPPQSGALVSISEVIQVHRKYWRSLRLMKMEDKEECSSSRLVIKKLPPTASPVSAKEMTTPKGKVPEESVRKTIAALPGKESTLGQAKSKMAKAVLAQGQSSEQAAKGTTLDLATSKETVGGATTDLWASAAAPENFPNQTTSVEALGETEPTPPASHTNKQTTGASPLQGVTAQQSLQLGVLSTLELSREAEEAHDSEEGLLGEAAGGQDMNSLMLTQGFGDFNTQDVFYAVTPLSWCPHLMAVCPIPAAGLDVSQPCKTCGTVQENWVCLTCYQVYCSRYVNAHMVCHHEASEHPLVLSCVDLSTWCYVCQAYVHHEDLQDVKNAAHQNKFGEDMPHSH

[15] = system: HCT-15; test: Cytotoxicity against human HCT15 cells by SRB assay; format: functional; summary of the method: as §1
[16] = system: OVCAR-8; test: Cytotoxicity against human OVCAR8 cells by SRB assay; format: functional; summary of the method: as §1
[17] = system: HT-29; test: Cytotoxicity against human HT-29 cells by SRB assay; format: functional; summary of the method: as §1
[18] = system: SF-268; test: Cytotoxicity against human SF268 cells by SRB assay; format: functional; summary of the method: as §1
[19] = system: NCI-H522; test: Cytotoxicity against human NCI-H522 cells by SRB assay; format: functional; summary of the method: as §1
[20] = system: MDA-MB-231; test: Cytotoxicity against human MDA-MB-231 cells by SRB assay; format: functional; summary of the method: as §1
[21] = Cytotoxicity against human SNB78 cells by SRB assay; format: functional; conditions: SNB-78; summary of the method: as §1
[22] = system: DU-145; test: Cytotoxicity against human DU145 cells by SRB assay; format: functional; summary of the method: as §1
[23] = Cytotoxicity against human HBC4 cells by SRB assay; format: functional; summary of the method: as §1
[24] = system: NCI-H226; test: Cytotoxicity against human NCI-H226 cells by SRB assay; format: functional; summary of the method: as §1
[25] = system: ACHN; test: Cytotoxicity against human ACHN cells by SRB assay; format: functional; summary of the method: as §1
[26] = system: KM12; test: Cytotoxicity against human KM12 cells by SRB assay; format: functional; summary of the method: as §1
[27] = system: SF-539; test: Cytotoxicity against human SF539 cells by SRB assay; format: functional; summary of the method: as §1
[28] = system: MCF7; test: Cytotoxicity against human MCF7 cells by SRB assay; format: functional; summary of the method: as §1
[29] = system: U-251; test: Cytotoxicity against human U251 cells by SRB assay; format: functional; summary of the method: as §1
[30] = system: SK-OV-3; test: Cytotoxicity against human SKOV3 cells by SRB assay; format: functional; summary of the method: as §1
[31] = Cytotoxicity against human MKN28 cells by SRB assay; format: functional; conditions: MKN-28; summary of the method: as §1
[32] = Cytotoxicity against human DMS273 cells by SRB assay; format: functional; conditions: DMS-273; summary of the method: as §1
[33] = Cytotoxicity against human MKN74 cells by SRB assay; format: functional; conditions: MKN-74; summary of the method: as §1
[34] = Cytotoxicity against human HBC5 cells by SRB assay; format: functional; summary of the method: as §1
[35] = system: PC-3; test: Cytotoxicity against human PC3 cells by SRB assay; format: functional; summary of the method: as §1
[36] = system: NCI-H460; test: Cytotoxicity against human NCI-H460 cells by SRB assay; format: functional; summary of the method: as §1
[37] = system: HCT-116; test: Cytotoxicity against human HCT116 cells by SRB assay; format: functional; summary of the method: as §1
[38] = target: Histone deacetylase 1 (Homo sapiens, UniProt Q13547); test: Inhibition of human HDAC1 expressed in human 293T cells using Ac-KGLGK(Ac)-MCA as substrate after 30 mins by fluorescence assay
[39] = Cytotoxicity against human BSY1 cells by SRB assay; format: functional; conditions: BSY-1; summary of the method: as §1
[40] = Cytotoxicity against human RXF631L cells by SRB assay; format: functional; conditions: RXF 631; summary of the method: as §1
[41] = Cytotoxicity against human MKN45 cells by SRB assay; format: functional; conditions: MKN-45; summary of the method: as §1

Histone deacetylase 1, sequence (Q13547 whole entry): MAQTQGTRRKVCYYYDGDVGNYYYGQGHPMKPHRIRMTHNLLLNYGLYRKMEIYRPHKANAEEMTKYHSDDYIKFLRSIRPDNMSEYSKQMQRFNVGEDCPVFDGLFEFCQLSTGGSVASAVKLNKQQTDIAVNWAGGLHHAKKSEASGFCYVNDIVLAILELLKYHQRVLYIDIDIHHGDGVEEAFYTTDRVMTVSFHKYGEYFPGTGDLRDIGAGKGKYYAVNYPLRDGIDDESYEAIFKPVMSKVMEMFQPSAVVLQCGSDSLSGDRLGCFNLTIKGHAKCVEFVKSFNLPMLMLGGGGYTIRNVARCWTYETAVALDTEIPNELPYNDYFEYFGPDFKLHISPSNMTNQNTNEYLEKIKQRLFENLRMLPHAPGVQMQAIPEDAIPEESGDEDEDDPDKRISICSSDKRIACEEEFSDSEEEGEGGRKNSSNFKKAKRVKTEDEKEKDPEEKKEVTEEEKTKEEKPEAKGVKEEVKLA

CSCC[C@@H]1NC(=O)C[C@H]2/C=C/CCSSC[C@@H](NC1=O)C(=O)N[C@@H](C(C)C)[C@H](O)CC(=O)O2
GI50 [1]: 1300 nM | GI50 [2]: 1300 nM | GI50 [3]: 1800 nM | GI50 [4]: 1800 nM | GI50 [5]: 1000 nM | GI50 [6]: 230 nM | GI50 [7]: 1700 nM | GI50 [8]: 1400 nM | GI50 [9]: 1400 nM | GI50 [10]: 3400 nM | GI50 [11]: 1600 nM | GI50 [12]: 2100 nM | GI50 [13]: 1600 nM | IC50 [14]: > 10000 nM | GI50 [15]: 15000 nM | GI50 [16]: 1900 nM | GI50 [17]: 1400 nM | GI50 [18]: 960 nM | GI50 [19]: 360 nM | GI50 [20]: 1800 nM | GI50 [21]: 1700 nM | GI50 [22]: 1500 nM | GI50 [23]: 1300 nM | GI50 [24]: 1700 nM | GI50 [25]: 4400 nM | GI50 [26]: 1600 nM | GI50 [27]: 1800 nM | GI50 [28]: 1800 nM | GI50 [29]: 410 nM | GI50 [30]: 1700 nM | GI50 [31]: 1900 nM | GI50 [32]: 2300 nM | GI50 [33]: 1500 nM | GI50 [34]: 1900 nM | GI50 [35]: 1600 nM | GI50 [36]: 1800 nM | GI50 [37]: 540 nM | IC50 [38]: 337 nM | GI50 [39]: 1600 nM | GI50 [40]: 4000 nM | GI50 [41]: 3700 nM
